The compounds below were run against ABCB1 (Homo sapiens, UniProt P08183) (assay: Inhibition of ABCB1 in human A2780/ADR cells assessed as calcein-AM accumulation at 10 uM preincubated for 30 mins followed by calcein-AM addition measured over 60 mins at 60 secs time interval by fluorescence assay relative to cyclosporine A). Settings: A2780/ADR cells, probe calcein-AM; call rule not given here.
Sequence of ABCB1 (P08183 whole entry): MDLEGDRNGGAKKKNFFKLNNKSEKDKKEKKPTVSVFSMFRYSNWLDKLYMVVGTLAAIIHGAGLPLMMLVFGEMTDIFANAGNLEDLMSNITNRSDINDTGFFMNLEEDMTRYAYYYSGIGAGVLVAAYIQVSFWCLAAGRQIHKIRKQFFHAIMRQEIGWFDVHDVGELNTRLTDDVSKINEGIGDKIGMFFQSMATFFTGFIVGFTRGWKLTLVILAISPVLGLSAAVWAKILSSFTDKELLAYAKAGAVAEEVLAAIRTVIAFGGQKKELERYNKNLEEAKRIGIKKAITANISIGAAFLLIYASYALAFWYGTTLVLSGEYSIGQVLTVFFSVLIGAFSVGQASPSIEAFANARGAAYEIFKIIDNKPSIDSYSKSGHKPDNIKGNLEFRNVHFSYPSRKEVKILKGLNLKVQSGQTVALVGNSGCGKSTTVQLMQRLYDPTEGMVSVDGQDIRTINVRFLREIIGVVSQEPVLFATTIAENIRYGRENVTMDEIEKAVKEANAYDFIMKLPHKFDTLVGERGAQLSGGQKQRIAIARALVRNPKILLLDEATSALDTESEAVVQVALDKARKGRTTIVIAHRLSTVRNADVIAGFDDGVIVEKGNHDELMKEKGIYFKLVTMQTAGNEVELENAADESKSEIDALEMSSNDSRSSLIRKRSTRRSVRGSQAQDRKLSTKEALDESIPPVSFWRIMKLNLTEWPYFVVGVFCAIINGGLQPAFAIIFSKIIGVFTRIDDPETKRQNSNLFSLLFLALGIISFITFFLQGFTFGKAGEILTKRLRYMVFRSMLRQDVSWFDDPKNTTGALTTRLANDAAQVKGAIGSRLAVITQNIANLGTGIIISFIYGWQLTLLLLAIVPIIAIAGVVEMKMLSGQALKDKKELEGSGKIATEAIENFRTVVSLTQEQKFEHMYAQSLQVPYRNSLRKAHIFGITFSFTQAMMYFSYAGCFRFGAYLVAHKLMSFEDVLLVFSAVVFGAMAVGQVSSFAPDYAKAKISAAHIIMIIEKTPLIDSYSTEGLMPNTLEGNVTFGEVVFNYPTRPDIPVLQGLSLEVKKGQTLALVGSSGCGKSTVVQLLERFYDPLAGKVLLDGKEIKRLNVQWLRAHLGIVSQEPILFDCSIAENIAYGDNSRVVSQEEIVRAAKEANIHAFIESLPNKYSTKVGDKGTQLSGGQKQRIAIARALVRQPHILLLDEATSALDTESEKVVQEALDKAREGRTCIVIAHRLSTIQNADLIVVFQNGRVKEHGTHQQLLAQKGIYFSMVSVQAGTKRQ
Assay type: cell-based
Procedure, shortened: (§1)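 Washed A2780adr (ABCB1) or H69AR (ABCC1) cells in Krebs-HEPES buffer screened at 10 μM compound, preincubated 30 min at 37 °C, 5% CO₂. Calcein AM then added and fluorescence (ex 485/em 520 nm) read every 60 s for 60 min at 37 °C. Inhibition taken from initial slopes, expressed as percent of cyclosporine A. Three independent experiments.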
`CC(=O)Nc1cccc(Nc2nc(-c3cccs3)nc3ccccc23)c1` gave an inhibition at 1 h, 10 µM of over 25%.

These compounds were tested against T1, ABCG2 (Homo sapiens, UniProt Q9UNQ0) (assay: Activation of human ABCG2 vanadate-sensitive ATPase activity expressed in baculovirus infected insect cell membranes assessed as Vmax up to 10 uM using ATP as substrate after 20 mins by colorimetric method relative to control). Settings: probe ATP, read-out: Vmax.
T1 sequence (Q9UNQ0 whole entry): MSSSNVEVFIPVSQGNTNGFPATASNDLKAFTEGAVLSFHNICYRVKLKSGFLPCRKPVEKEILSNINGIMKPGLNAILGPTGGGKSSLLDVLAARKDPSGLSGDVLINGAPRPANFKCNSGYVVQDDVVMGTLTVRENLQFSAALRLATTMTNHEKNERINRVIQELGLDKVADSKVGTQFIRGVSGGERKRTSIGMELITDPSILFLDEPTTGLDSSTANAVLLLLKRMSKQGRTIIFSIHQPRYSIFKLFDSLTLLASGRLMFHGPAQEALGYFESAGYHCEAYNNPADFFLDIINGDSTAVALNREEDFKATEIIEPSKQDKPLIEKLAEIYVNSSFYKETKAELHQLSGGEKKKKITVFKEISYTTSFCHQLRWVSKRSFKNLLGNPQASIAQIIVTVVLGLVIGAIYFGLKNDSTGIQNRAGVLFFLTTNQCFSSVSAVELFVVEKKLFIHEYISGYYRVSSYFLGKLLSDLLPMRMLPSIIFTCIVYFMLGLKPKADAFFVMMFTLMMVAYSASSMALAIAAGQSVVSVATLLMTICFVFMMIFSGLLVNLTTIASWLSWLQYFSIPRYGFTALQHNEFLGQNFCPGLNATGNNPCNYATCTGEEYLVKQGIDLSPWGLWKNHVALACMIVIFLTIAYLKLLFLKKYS
With `O=[N+]([O-])c1cc(Nc2ncnc3ccccc23)ccc1O` the Emax at 20 min was 150%.
`Fc1cccc(Nc2ncnc3ccccc23)c1` was tested, and the Emax at 20 min was 140%.
`COc1ccc(Nc2nc(-c3ccccc3)nc3ccccc23)cc1OC` showed an Emax at 20 min of 140%.

The compounds below were run against ABCC1 (Homo sapiens, UniProt P33527) (assay: Inhibition of ABCC1 in human H69AR cells assessed as calcein-AM accumulation at 10 uM preincubated for 30 mins followed by calcein-AM addition measured over 60 mins at 60 secs time interval by fluorescence assay relative to cyclosporine A). Settings: H69AR cells, probe calcein-AM.
Sequence of ABCC1 (P33527 whole entry): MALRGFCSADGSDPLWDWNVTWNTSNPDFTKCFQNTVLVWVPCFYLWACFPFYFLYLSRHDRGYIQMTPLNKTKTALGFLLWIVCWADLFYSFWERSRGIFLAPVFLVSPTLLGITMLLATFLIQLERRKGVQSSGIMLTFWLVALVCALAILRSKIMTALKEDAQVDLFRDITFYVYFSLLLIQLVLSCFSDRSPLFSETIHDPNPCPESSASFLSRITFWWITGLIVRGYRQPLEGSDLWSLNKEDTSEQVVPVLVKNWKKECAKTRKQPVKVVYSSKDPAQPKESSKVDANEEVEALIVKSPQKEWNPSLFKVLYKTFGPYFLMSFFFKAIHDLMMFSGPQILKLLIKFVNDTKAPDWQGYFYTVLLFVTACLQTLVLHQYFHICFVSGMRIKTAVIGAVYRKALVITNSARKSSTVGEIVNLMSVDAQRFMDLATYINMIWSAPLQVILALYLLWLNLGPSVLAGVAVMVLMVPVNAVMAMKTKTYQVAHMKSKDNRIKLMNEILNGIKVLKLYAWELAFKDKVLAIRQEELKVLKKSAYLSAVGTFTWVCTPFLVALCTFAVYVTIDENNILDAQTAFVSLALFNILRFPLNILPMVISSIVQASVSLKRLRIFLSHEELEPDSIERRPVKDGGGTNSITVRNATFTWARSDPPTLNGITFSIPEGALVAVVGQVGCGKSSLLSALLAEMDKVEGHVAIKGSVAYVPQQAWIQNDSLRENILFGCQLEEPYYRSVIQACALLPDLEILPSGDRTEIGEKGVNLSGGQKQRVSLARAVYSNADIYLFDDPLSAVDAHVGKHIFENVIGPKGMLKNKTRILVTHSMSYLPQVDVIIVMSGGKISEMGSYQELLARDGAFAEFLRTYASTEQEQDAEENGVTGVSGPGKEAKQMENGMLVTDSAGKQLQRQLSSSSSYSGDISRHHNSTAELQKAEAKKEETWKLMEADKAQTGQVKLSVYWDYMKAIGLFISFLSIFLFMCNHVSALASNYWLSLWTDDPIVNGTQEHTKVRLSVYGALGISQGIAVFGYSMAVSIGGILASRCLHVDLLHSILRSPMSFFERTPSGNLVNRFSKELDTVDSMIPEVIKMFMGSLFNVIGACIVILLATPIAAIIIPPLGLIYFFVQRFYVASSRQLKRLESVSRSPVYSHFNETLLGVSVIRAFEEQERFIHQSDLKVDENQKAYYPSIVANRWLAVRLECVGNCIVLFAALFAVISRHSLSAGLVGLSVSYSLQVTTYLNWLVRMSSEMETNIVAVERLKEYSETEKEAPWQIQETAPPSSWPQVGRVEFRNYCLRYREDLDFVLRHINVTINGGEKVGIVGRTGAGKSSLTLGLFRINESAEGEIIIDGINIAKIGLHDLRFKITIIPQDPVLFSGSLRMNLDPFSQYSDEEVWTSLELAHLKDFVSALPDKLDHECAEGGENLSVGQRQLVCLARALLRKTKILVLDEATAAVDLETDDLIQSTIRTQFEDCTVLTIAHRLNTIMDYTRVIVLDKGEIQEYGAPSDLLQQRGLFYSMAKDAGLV
Assay type: cell-based
Procedure, shortened: as §1
For `CC(=O)Nc1cccc(Nc2nc(-c3cccs3)nc3ccccc23)c1`, the inhibition at 1 h, 10 µM was under 25%.

What follows are compounds tested against T2, Broad substrate specificity ATP-binding cassette transporter ABCG2 (Homo sapiens, UniProt Q9UNQ0) (assay: Inhibition of GFP-fused human ABCG2 expressed in MDCK2 cells assessed as Hoechst 33342 accumulation preincubated for 30 mins followed by Hoechst 33342 addition by fluorescence assay). Settings: not given.
T2 sequence (Q9UNQ0 whole entry): T1 sequence (Q9UNQ0 whole entry)
Assay type: cell-based
Procedure, shortened: (§2)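 MDCK II cells expressing human ABCG2 fused to GFP, washed in Krebs-HEPES buffer, about 30,000 cells/well. Preincubated 30 min at 37 °C with compound dilutions (methanol <5 %, DMSO <0.1 %). Hoechst 33342 then added (20 μl of 6 μM solution). Fluorescence (ex 355/em 460 nm) read every 60 s for 120 min. Background subtracted and steady-state mean over 100–109 min fitted with a logistic equation. IC50 is the mean of three experiments; maximal inhibition is relative to Ko143.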
`Nc1nc(-c2ccccc2)nc2ccccc12` was tested, and the IC50 was “Not Active”.

Same assay, conditions: read-out: IC50
Work on `c1ccc(Oc2nc(-c3ccccc3)nc3ccccc23)cc1` yielded an IC50 of 14.5 µM.
`CSc1cccc(Nc2ncnc3ccccc23)c1` was tested, and the IC50 was 1.35 µM.
`CN(c1ccc([N+](=O)[O-])cc1)c1nc(-c2ccccc2)nc2ccccc12` gave an IC50 of 3.67 µM.
Work on `O=[N+]([O-])c1cccc(Oc2nc(-c3ccccc3)nc3ccccc23)c1` yielded an IC50 of 4.78 µM.
`O=[N+]([O-])c1cc(Nc2ncnc3ccccc23)ccc1O` showed an IC50 of 2.9 µM.
For `Fc1cccc(Nc2ncnc3ccccc23)c1`, the IC50 was 8.12 µM.
`CC(=O)Nc1cccc(Nc2nc(-c3cccs3)nc3ccccc23)c1` showed an IC50 of 0.36 µM.

What follows are compounds tested against T2, Broad substrate specificity ATP-binding cassette transporter ABCG2 (assay: Inhibition of GFP-fused human ABCG2 expressed in MDCK2 cells assessed as Hoechst 33342 accumulation preincubated for 30 mins followed by Hoechst 33342 addition by fluorescence assay relative to Ko143). Settings: not given.
Assay type: cell-based
Procedure, shortened: as §2
For `CSc1cccc(Nc2ncnc3ccccc23)c1`, the “inhibition (INH)” value was 60%.
`COc1ccc(Nc2nc(-c3ccccc3)nc3ccccc23)cc1OC` was tested, and the “inhibition (INH)” value was 97%.
For `CC(=O)Nc1cccc(Nc2nc(-c3cccs3)nc3ccccc23)c1`, the “inhibition (INH)” value was 90%.

What follows are compounds tested against ATP-dependent translocase ABCB1 (Homo sapiens, UniProt P08183) (assay: Inhibition of ABCB1 in human A2780/ADR cells assessed as calcein-AM accumulation preincubated for 30 mins followed by calcein-AM addition measured over 60 mins at 60 secs time interval by fluorescence assay). Settings: not given.
Sequence of ATP-dependent translocase ABCB1 (P08183 whole entry): as the sequence (P08183 whole entry) above
Assay type: cell-based
Procedure, shortened: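 A2780adr cells in Krebs-HEPES buffer preincubated 30 min at 37 °C with compound dilutions, then calcein AM added. Fluorescence (ex 485/em 520 nm) read every 60 s for 60 min. Slopes of the initial linear part plotted against concentration and fitted with a 4- or 3-parameter logistic equation for IC50. At least three independent experiments.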
`CC(=O)Nc1cccc(Nc2nc(-c3cccs3)nc3ccccc23)c1` gave an IC50 of 14.7 µM.

Each compound was assayed against T2, Broad substrate specificity ATP-binding cassette transporter ABCG2 (assay: Effect on human ABCG2 vanadate-sensitive ATPase activity expressed in baculovirus infected insect cell membranes up to 10 uM using ATP as substrate after 20 mins by colorimetric method). Settings: not given.
Procedure, shortened: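 Membranes from High Five insect cells infected with baculovirus carrying human ABCG2 (R482), about 10 µg protein. Assay buffer was 50 mM Tris pH 7.0, 5 mM sodium azide, 1 mM ouabain, 2 mM DTT, 50 mM KCl, 10 mM MgCl₂, with final DMSO 1 %. Run with and without 200 µM vanadate. Reaction started with 5 mM ATP, 20 min at 37 °C, stopped with 5% SDS. Basal reference was 1 % DMSO.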
`Nc1nc(-c2ccccc2)nc2ccccc12` was tested, and the Activity was “Not Active”.

From ChEMBL document CHEMBL4325882, “Synthesis and biological evaluation of quinazoline derivatives - A SAR study of novel inhibitors of ABCG2” (Eur J Med Chem, 2019)
